KCNK9 block = human KCNK9 channel inhibition; Q9NPC2; HEK293 KCNK9, FluxOR thallium flux fluorescence; hits give low values; B-score at 10 µM; 310,000 compounds, 1.2% hits;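 active means ratio B-score over 3 SD below the library mean, with starting fluorescence within 5 SD of its mean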;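 further: negative B-score means less thallium flux so channel inhibition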
KCNK3 inh = human KCNK3 channel inhibition, primary screen | O14649 | B-score at 10 µM | AID 602410 | CHO-KCNK3 thallium flux, FluxOR fluorescence; hits give low values | 340,000 compounds, 0.84% hits;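 active means B-score under library mean minus 4 SD, starting fluorescence ratio at most library mean plus 5 SD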;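 further: more negative B-score means stronger inhibition of thallium flux through KCNK3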
KCNQ1 act = potentiates or activates the human KCNQ1 potassium channel | P51787 | CHO-K1 KCNQ1, thallium flux FluxOR fluorescence; hits give high values | B-score at 10 µM | 310,000 compounds, 0.35% hits | AID 2648;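 active means fluorescence ratio B-score, a plate-corrected score, at least three library SD, with initial intensity B-score within 5 SD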
Target sequence (P51787 whole entry, looked up): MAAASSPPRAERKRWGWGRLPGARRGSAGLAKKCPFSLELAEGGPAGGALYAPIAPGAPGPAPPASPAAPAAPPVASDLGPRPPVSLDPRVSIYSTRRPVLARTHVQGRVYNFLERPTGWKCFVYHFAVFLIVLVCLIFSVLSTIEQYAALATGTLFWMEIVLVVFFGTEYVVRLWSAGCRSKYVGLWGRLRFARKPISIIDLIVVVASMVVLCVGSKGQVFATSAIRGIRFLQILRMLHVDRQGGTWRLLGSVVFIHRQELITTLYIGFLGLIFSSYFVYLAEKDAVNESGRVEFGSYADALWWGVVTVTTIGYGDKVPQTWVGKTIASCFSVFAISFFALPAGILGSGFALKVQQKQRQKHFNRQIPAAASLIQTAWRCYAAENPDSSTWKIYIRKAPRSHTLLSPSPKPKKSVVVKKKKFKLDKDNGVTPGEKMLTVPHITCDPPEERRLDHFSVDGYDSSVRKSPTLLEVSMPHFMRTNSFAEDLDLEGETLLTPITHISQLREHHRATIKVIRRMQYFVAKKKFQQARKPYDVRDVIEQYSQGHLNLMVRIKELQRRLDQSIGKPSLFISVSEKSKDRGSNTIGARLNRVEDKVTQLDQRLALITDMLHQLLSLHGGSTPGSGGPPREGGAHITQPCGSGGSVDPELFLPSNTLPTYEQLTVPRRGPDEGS
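assay system = KCNQ1-transfected CHO-K1 cells | medium = assay buffer with matched DMSO | probe or stimulus = depolarizing K+/Tl+ stimulus, K2SO4 and Tl2SO4 each 12.5 mM in 5x stock | dosing = single dose | incubation = dye 90 min, compound 20 min, room temperature | detection = kinetic FluxOR fluorescence, 10 s baseline plus 110 s post-stimulus | evaluation = ratio B score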
Kir21 inh = blocks the mouse Kir2.1 inward-rectifier potassium channel; HEK293-Kir2.1, FluxOR thallium flux fluorescence; hits give low values; AID 1672; P35561; 310,000 compounds, 0.85% hits; B-score at 10 µM;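 active means fluorescence ratio B-score at or below minus 3 SD of library scores, with starting-brightness B-score within 2 SD, cut at about -4.2 in these data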;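 further: channel flux triggered by added potassium and thallium sulfate stimulus; B-score of peak minus minimum fluorescence over baseline after thallium stimulus; more negative B-score means stronger Kir2.1 block with less thallium influx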
KCNQ1 block = human KCNQ1 channel inhibition | P51787 | CHO-K1 KCNQ1, FluxOR thallium flux fluorescence; hits give high values | B-score at 10 µM | 310,000 compounds, 1.3% hits | AID 2642;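 active means compounds whose thallium flux B-score, printed positive for inhibition, exceeds three library SD while starting fluorescence stays within three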;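 further: channel opened by potassium depolarization with thallium stimulus after 20 min compound exposure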
hERG rescue = compounds protecting human hERG from proarrhythmic drug block; AID 1511; CHO-hERG, FluxOR thallium flux, dofetilide IC70 present; activation (rescue from dofetilide block), less the hit threshold, % at 10 µM; 310,000 compounds, 0.51% hits;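 active means activation above the mean of controls blocked by dofetilide plus 5 SD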;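 further: thallium influx through hERG after potassium depolarization seen as dye fluorescence rise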
KCNK9 block conf = confirmation of human KCNK9 potassium channel inhibitors. shares compounds with KCNK9 block. HEK293 KCNK9 cells, FluxOR thallium flux fluorescence. inhibition, % at 10 µM. 4,900 compounds, 43% hits. AID 492992;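 active means thallium signal inhibited by more than 5 SD of the compound-free buffer control wells, on both duplicate plates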;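 further: 0% = assay buffer control wells without compound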
Kir21 sel = selectivity of KCNK9 modulators against mouse Kir2.1; shares compounds with KCNK9 block; 4,900 compounds, 4% hits; inhibition, % at 10 µM; Kir2.1 cells, FluxOR thallium flux fluorescence;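 active means thallium signal drop more than 5 SD beyond the mean of the no-compound control wells, seen in both duplicate plates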;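 further: signal is fluorescence rise after thallium addition divided by baseline fluorescence; plate controls were assay buffer only for no effect and full block by chlorpromazine control for full effect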
HEK293 Tl ctr = non-induced cell nonspecific activity of KCNK9 modulators | shares compounds with KCNK9 block | non-induced KCNK9-HEK293, FluxOR thallium flux | inhibition, % at 10 µM | 4,900 compounds, 40% hits | AID 492997;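 active means thallium signal drop beyond 5 SD of the untreated control mean, on both duplicate plates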;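 further: plate controls were buffer only IC0 wells for no effect and SID17386958 at its maximal inhibitory level for full effect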
* = called active by the depositor; i = inactive; . = no result given. Shown are actives, neighbours in structure and some others; about 3.7% of the full set was active somewhere.

SMILES	KCNK9 block	KCNK3 inh	KCNQ1 act	Kir21 inh	KCNQ1 block	hERG rescue	KCNK9 block conf	Kir21 sel	HEK293 Tl ctr
O=C1CSC(=Nc2cc(Cl)ccc2Cl)N1	i	i	i	-0.02	i	-6	.	.	.
O=c1c2c(-c3ccccc3)csc2nc2c3ccccc3c(NCCN3CCOCC3)nn12	i	i	i	0.83	i	-26	.	.	.
COc1cc(C)ccc1OCc1cc(C(=O)N2CCC(c3ccc(F)cc3)C2)no1 (stereo not drawn)	i	i	i	0.71	i	-8	i	i	i
COC(=O)c1c(NC(=O)Cc2ccccc2)sc2c1C(C(=O)OC)CC2 (stereo not drawn)	i	i	i	-1.5	i	-22	i	i	i
NC(=O)CN(N=Nc1cccc([N+](=O)[O-])c1)c1cccc([N+](=O)[O-])c1	i	i	i	-1.4	i	-7	.	.	.
CC/C(=N\NC(=S)Nc1cccc(C)c1)c1ccccc1	i	i	12*	-0.61	i	6.9*	i	i	i
COc1ccc(C(=O)C(C)Sc2nnc(C3CC3)n2C2CC2)cc1 (stereo not drawn)	.	i	.	.	.	.	.	.	.
C#CCN(C(=O)c1cc(COc2cccc(C(F)(F)F)c2)on1)C1CCCCC1	i	i	i	-0.31	i	-11	.	.	.
COc1ccc(CN2C(=O)[C@H]3Cc4c([nH]c5ccccc45)C(C)(C)N3C2=O)cc1	i	i	i	-0.11	i	-10	i	i	i
Cc1cc(C)n(-c2nc(NCCC(C)C)c3c4c(sc3n2)COC(C)(C)C4)n1	-12*	i	i	1.6	i	-13	58%*	i	32%*
CCOC(=O)[C@@H]1[C@H]2COc3ccc(Br)cc3[C@@H]2N2C(=O)N(c3cccc(F)c3)C(=O)[C@@]12C	-10*	i	i	-0.16	i	-4	64%*	i	26%*
O=C(NC1CCCC1)C1CCN(C(=O)c2cccc(Cl)c2)CC1	i	i	i	0.02	i	-4	.	.	.
CCCCC(=NCCc1c(C)[nH]c2ccc(OC)cc12)C1=C(O)CC(c2ccccc2)CC1=O (stereo not drawn)	i	i	i	1.3	i	-14	i	i	i
Cc1ccc(C(=O)N2CCN(C)CC2)cc1S(=O)(=O)N1CCCCCC1	i	i	i	1.3	i	-11	.	.	.
COc1ccc(S(=O)(=O)n2nc(-c3cc(OC)c(OC)c(OC)c3)cc2N)cc1OC	.	i	.	.	.	.	.	.	.
COc1cc(CCC(=O)NCc2ccc(Cl)cc2)cc(OC)c1OC	i	i	i	-1.8	i	-4	.	.	.
COc1cc(-c2c(-c3ccc4c(c3)OCO4)noc2-c2ccsc2)ccc1F	-11*	i	i	-1.2	i	-21	56%*	i	36%*
CCCC(=O)OC(C(=O)Nc1cc(C(F)(F)F)ccc1Cl)c1ccccc1 (stereo not drawn)	-13*	i	i	1.1	i	-12	46%*	i	46%*
COC(=O)c1c(NC(=O)CCc2ccc(C)o2)sc(C)c1C	i	i	i	-0.49	i	-12	.	.	.
Cc1cc(-c2ccccc2)nc(N/N=C/c2ccco2)n1	i	i	i	0.2	i	-14	.	.	.
Cc1ccc(NC(=O)C2CCN(S(=O)(=O)c3ccc4c(c3)OCCCO4)CC2)nc1	i	i	i	0.43	i	-5	.	.	.
O=C1CCCC2=C1CC(C(=O)OCc1ccccc1)C(=O)N2Cc1ccccc1 (stereo not drawn)	.	i	.	.	.	.	.	.	.
CCOc1ccc(/C=C/C(=O)c2cc(Br)ccc(=O)c2O)cc1	.	i	.	.	.	.	.	.	.
COc1ccc(C(=O)N/N=C(/C)c2cccc(NC(=O)c3ccccc3F)c2)cc1	i	i	i	-0.76	i	-11	.	.	.
COc1ccc(N2CSC3=C(C#N)C(c4cccc(OC)c4OC)CC(=O)N3C2)cc1 (stereo not drawn)	i	i	i	0.34	i	-9	.	.	.
SMILES	KCNK9 block	KCNK3 inh	KCNQ1 act	Kir21 inh	KCNQ1 block	hERG rescue	KCNK9 block conf	Kir21 sel	HEK293 Tl ctr
FC(F)(F)c1nnc(-c2ccccc2)nc1Oc1ccc(Cl)cc1Cl	i	i	i	-0.45	11*	-9	i	i	i
O=C(NNC(=S)NC(=O)c1ccco1)c1ccc(F)cc1	i	i	i	-0.18	i	-8	.	.	.
CC(C)c1nc(C(=O)N2CCCC(N3CCN(c4cccc(Cl)c4)CC3)C2)cs1 (stereo not drawn)	i	i	i	-0.65	i	-7	i	i	i
CC1CC(C)CN(C(=O)c2ccc(C(=O)c3ccccc3)cc2)C1 (stereo not drawn)	i	i	i	1.6	i	-13	i	i	i
c1ccc(-c2cc3c(N4CCN(c5ncccn5)CC4)ncnc3s2)cc1	i	i	i	0.66	i	-10	i	i	i
COc1ccc(NC(=O)CN2CCN(c3ccccc3Cl)CC2)cc1	i	i	i	-0.54	i	-12	i	i	i
COc1ccc([N+](=O)[O-])cc1NC(=O)C(C)OC(=O)Cn1[nH]c(=O)c2ccccc2c1=O (stereo not drawn)	i	i	i	0.94	i	-7	.	.	.
Brc1cccc(C=Nc2cccc3ncccc23)c1	i	i	i	0.78	i	-11	.	.	.
C=CCn1c(C)cc(C(=O)CSc2nnc(-c3cccc(S(=O)(=O)N(CC)CC)c3)o2)c1C	i	i	i	0.28	i	-1	i	i	i
Cc1cccc(N2C(=O)CC(Sc3nc(C)c4c(n3)CCCC4)C2=O)c1 (stereo not drawn)	i	i	i	-0.04	i	-10	.	.	.
CC(C)c1ccc(/C=C/C(=O)NCCCc2ccccc2)cc1	i	i	i	-1.1	6*	-5	i	i	i
Cc1cccc(CN2C(=O)[C@@H]3Cc4c([nH]c5ccccc45)C(C)(C)N3C2=O)c1	i	i	i	-0.34	i	-8	i	i	i
O=C(Nc1nnc(-c2ccc3c(c2)CCCC3)o1)c1ccccc1	i	i	33*	0.95	i	-9	i	i	i
CCn1c(=O)n(CC(=O)NCC2CCCO2)c(=O)c2c3c(sc21)COC(C)(C)C3 (stereo not drawn)	i	i	i	0.49	i	-8	.	.	.
CCN(CC)C(=O)Oc1nnc(SC(C)C)n1-c1ccc(Cl)c(Cl)c1	i	i	i	2.2	i	-11	.	.	.
